For series [1], the system named is RAW264.7. As to the kind of experiment: Antiinflammatory activity against mouse RAW264.7 cells assessed as LPS-induced TNF-alpha at 30 uM pretreated for 2 hrs followed by LPS stimulation and measured after 22 hrs by ELISA (reference value: 0 %). The format is functional. The settings on record: time 24 hrs. The method, boiled down:
(§1)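 Mouse RAW264.7 macrophages were pretreated with compound for 2 h, then stimulated with LPS (1.0 µg/mL) for 22 h. Culture medium was centrifuged at 1000 rpm for 10 min, and secreted TNF-α and IL-6 were each quantified by ELISA kit. Inhibition rates are means of three replicates.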
(In general: An ELISA detects its analyte on a solid surface through an enzyme-linked reagent.)

Series [2] concerns RAW264.7. As to the kind of experiment: Antiinflammatory activity against mouse RAW264.7 cells assessed as LPS-induced IL-6 at 30 uM pretreated for 2 hrs followed by LPS stimulation and measured after 22 hrs by ELISA (reference value: 0 %). Format: functional. The settings on record: time 24 hrs. In a few lines:
as §1

Series [3] concerns HepG2. As to the kind of experiment: Cytotoxicity against human HepG2 cells assessed as reduction in cell viability incubated for 24 hrs by MTT assay. The format is functional, cell-based. To be noted: HepG2, 24 h. In a few lines: (§2)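 Cells kept at 37 °C in 5% CO₂. HepG2 grown in DMEM with 10% serum; HHL-5, LO2 and SMMC-7721 in 1640 medium with 10% serum. Seeded, grown 24 h, then exposed 24 h to 10, 5, 2.5, 1.25, 0.625 and 0.3125 µg/mL. MTT (5 mg/mL) added for 4 h at 37 °C; formazan dissolved in DMSO, OD read at 570 nm. IC50 averaged from three replicates.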

The subject of series [4] is SMMC-7721. As to the kind of experiment: Cytotoxicity against human SMMC-7721 cells assessed as reduction in cell viability incubated for 24 hrs by MTT assay. Format: functional, cell-based. To be noted: SMMC-7721, 24 h. In a few lines:
as §2
In general terms: Formazan colour is commonly taken as a measure of viable cells.

Series [5] in a line: Cytotoxicity against human HHL-5 cells assessed as reduction in cell viability incubated for 24 hrs by MTT assay. Format: cell-based. The settings on record: HHL-5, 24 h. The method, boiled down: as §2
The test system of series [6] is L02. As to the kind of experiment: Cytotoxicity against human L02 cells assessed as reduction in cell viability incubated for 24 hrs by MTT assay. Format: cell-based. To be noted: L02, 24 h. In a few lines:
as §2

Series [7] deals with RAW264.7. As to the kind of experiment: Cytotoxicity against mouse RAW264.7 cells assessed as reduction in cell viability at 5 uM incubated for 24 hrs by MTT assay. To be noted: raw264.7, 24 h. Format: cell-based.
Series [8] relates to RAW264.7. As to the kind of experiment: Antiinflammatory activity against mouse RAW264.7 cells assessed as LPS-induced TNF-alpha at 5 uM pretreated for 2 hrs followed by LPS stimulation and measured after 22 hrs by ELISA (reference value: 0 %). Format: functional. The settings on record: time 24 hrs.
Series [9] has as its system RAW264.7. As to the kind of experiment: Antiinflammatory activity against mouse RAW264.7 cells assessed as LPS-induced IL-6 at 5 uM pretreated for 2 hrs followed by LPS stimulation and measured after 22 hrs by ELISA relative to control (reference value: 0 %). Format: functional. To be noted: time 24 hrs.

SMILES strings stand for the structures.

Broadly, the inhibition is the change of the read-out against control, counted positive when it falls. As usually defined, the IC50 is the point on the concentration scale where inhibition reaches its midpoint.

As for `S=C(S)N1CCCC1` [PYRROLIDINE DITHIOCARBAMATE], the inhibition at 30 µM in [1] is 66.5%; in series [2], 56.9%.
On to `Cl.NC1=NC(c2ccccc2F)C2=C(N1)/C(=C/c1ccccc1F)CN(S(=O)(=O)c1ccccc1)C2` (configuration not stated), for which the IC50 in series [3] worked out at 9.9 µM; in [4] it was 8.5 µM; in series [5] it was 9.9 µM; in series [6], 11.2 µM. The Activity result in series [7] is “Non-Toxic”. Further, the inhibition at 5 µM in series [8] was found to be 46.9%; in series [9] it was 40.5%.
For the compound `Cl.NC1=NC(c2ccc(F)cc2)C2=C(N1)/C(=C/c1ccc(F)cc1)CN(S(=O)(=O)c1ccc(C(F)(F)F)cc1)C2` (configuration not stated), the concentration for half-maximal inhibition (IC50) was 3.3 µM in series [3], 3.8 µM in [4], 24.4 µM in [5] and 15.4 µM in series [6]. Also, the Activity entry in series [7] is on record as “Non-Toxic”. The inhibition at 5 µM in [8] stood at 87.5%; in series [9], 81.7%.
`Cc1ccc(S(=O)(=O)N2CC3=C(NC(N)=NC3c3cccc(F)c3)/C(=C/c3cccc(F)c3)C2)cc1.Cl` (configuration not stated): the 50% inhibitory concentration (IC50) came to 11.7 µM in series [3], 11.7 µM in series [4], 23.2 µM in series [5] and 11.2 µM in [6]. In series [7], the Activity entry is on record as “Non-Toxic”. Also, the values for the inhibition at 5 µM in series [8] and in series [9] were 40.5% and 46.7%, respectively.
On to `Cl.NC1=NC(c2ccc(F)cc2)C2=C(N1)/C(=C/c1ccc(F)cc1)CN(S(=O)(=O)c1ccc([N+](=O)[O-])cc1)C2` (configuration not stated), for which the concentration for half-maximal inhibition (IC50) in series [3] worked out at 9.4 µM; in series [4], 19.1 µM; in series [5] it was 10.3 µM; in [6], 12.5 µM. Besides, in series [7], the Activity entry is on record as “Non-Toxic”. The inhibition at 5 µM in series [8] was found to be 65.9%; in [9], 66.8%.
Consider `Cl.NC1=NC(c2ccccc2F)C2=C(N1)/C(=C/c1ccccc1F)CN(S(=O)(=O)c1ccc([N+](=O)[O-])cc1)C2` (configuration not stated), for which the concentration for half-maximal inhibition (IC50) stood at 11.9 µM in series [3], 5.7 µM in [4], 10.7 µM in series [5] and 12.4 µM in series [6]. Besides, the Activity result in series [7] is on record as “Non-Toxic”. Besides, the inhibition at 5 µM in series [8] turned out to be 72.7%; in series [9], 79.6%.

The record behind these values is ChEMBL document CHEMBL4680257, “Discovery of novel NF-кB inhibitor based on scaffold hopping: 1,4,5,6,7,8-hexahydropyrido[4,3-d]pyrimidine” (Eur J Med Chem, 2020).
